Laboratory results taken from ChEMBL document CHEMBL2046279, “Trigoflavidols A-C, degraded diterpenoids with antimicrobial activity, from Trigonostemon flavidus” (J Nat Prod, 2012).
≈ marks a conversion by molar mass, not a printed value.

Experiments:
MCF7 = test: Cytotoxicity against human MCF7 cells by MTT assay; type: functional, cell-based
Staphylococcus aureus [1] = test: Antimicrobial activity against Staphylococcus aureus by agar plate punch assay; type: functional
In short: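 Compounds dissolved in DMSO at 500 μg/mL; 50 μL placed in a 6 mm well punched in MH agar smeared with test organism suspension (1.5 × 10^9 cfu/mL). Read-out is diameter of the inhibition zone.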

HL-60 = test: Cytotoxicity against human HL60 cells by MTT assay; type: functional, cell-based
SW480 = test: Cytotoxicity against human SW480 cells by MTT assay; type: functional, cell-based
Staphylococcus aureus [2] = test: Antimicrobial activity against 8 isolates of methicillin-resistant Staphylococcus aureus after 18 hrs by two-fold dilution method; type: functional
A549 = test: Cytotoxicity against human A549 cells by MTT assay; type: functional, cell-based
SMMC-7721 = test: Cytotoxicity against human SMMC7721 cells by MTT assay; type: functional, cell-based
Staphylococcus aureus [3] = test: Antimicrobial activity against 82 isolates of methicillin-resistant Staphylococcus aureus after 18 hrs by two-fold dilution method; type: functional
Staphylococcus aureus [4] = test: Antimicrobial activity against Staphylococcus aureus after 18 hrs by two-fold dilution method; type: functional

**Q.** Which IC50 (MCF7) does the source give for `COC(=O)[C@@]1(O)[C@]2(Oc3cc4c(cc(OC)c5cc(C)c(O)cc54)c(C)c3O2)c2c(cc(OC)c3cc(C)c(O)cc23)[C@@]1(C)O` (relative stereo) here?
**A.** 14.6 µM

**Q.** What about the “diameter of the inhibition zone (DIZ)” value (Staphylococcus aureus [1]) of the same molecule?
**A.** >10 mm

**Q.** What about the IC50 (HL-60) of the same molecule?
**A.** 21.1 µM

**Q.** And the IC50 (SW480)?
**A.** 15.9 µM

**Q.** What about the MIC (Staphylococcus aureus [2]) of the same molecule?
**A.** 3.12 µg/mL (≈ 5.09 µM)

**Q.** What about the IC50 (A549) of the same molecule?
**A.** 19.8 µM

**Q.** And the IC50 (SMMC-7721)?
**A.** 21.6 µM

**Q.** And the MIC (Staphylococcus aureus [3])?
**A.** 6.25 µg/mL (≈ 10.2 µM)

**Q.** And the MIC (Staphylococcus aureus [4])?
**A.** 1.56 µg/mL (≈ 2.55 µM)

**Q.** Which IC50 (MCF7) does the source give for `Cc1cc2c(cc1O)C1=C(C3=C4C(=CC(=O)c5cc(C)c(O)cc54)C(C)(C)C3=O)C(=O)C(C)(C)C1=CC2=O` [NEOBOUTOMANNIN] here?
**A.** > 40 µM

**Q.** And the IC50 (HL-60)?
**A.** > 40 µM

**Q.** What about the IC50 (SW480) of the same molecule?
**A.** > 40 µM

**Q.** And the IC50 (A549)?
**A.** > 40 µM

**Q.** What about the IC50 (SMMC-7721) of the same molecule?
**A.** > 40 µM

**Q.** What about the MIC (Staphylococcus aureus [4]) of the same molecule?
**A.** > 50 µg/mL

**Q.** How did the IC50 (MCF7) turn out when `COC(=O)[C@@]1(O)[C@@]2(Oc3cc4c(cc(OC)c5cc(C)c(O)cc54)c(C)c3O2)c2c(cc(OC)c3cc(C)c(O)cc23)[C@@]1(C)O` [TRIGOFLAVIDOL B] was run?
**A.** 14.6 µM

**Q.** What about the “diameter of the inhibition zone (DIZ)” value (Staphylococcus aureus [1]) of the same molecule?
**A.** >10 mm

**Q.** What about the IC50 (HL-60) of the same molecule?
**A.** > 40 µM

**Q.** What about the IC50 (SW480) of the same molecule?
**A.** 15.4 µM

**Q.** What about the MIC (Staphylococcus aureus [2]) of the same molecule?
**A.** 3.12 µg/mL (≈ 5.09 µM)

**Q.** What about the IC50 (A549) of the same molecule?
**A.** 17.1 µM

**Q.** And the IC50 (SMMC-7721)?
**A.** 19.5 µM

**Q.** What about the MIC (Staphylococcus aureus [3]) of the same molecule?
**A.** 3.12 µg/mL (≈ 5.09 µM)

**Q.** What about the MIC (Staphylococcus aureus [4]) of the same molecule?
**A.** 1.56 µg/mL (≈ 2.55 µM)

**Q.** For `COc1cc2c(cc(OC)c3cc(C)c(O)cc32)oc1=O` [TRIGOFLAVIDOL C], which IC50 (MCF7) is on record?
**A.** > 40 µM

**Q.** And the IC50 (HL-60)?
**A.** > 40 µM

**Q.** What about the IC50 (SW480) of the same molecule?
**A.** > 40 µM

**Q.** And the IC50 (A549)?
**A.** > 40 µM

**Q.** And the IC50 (SMMC-7721)?
**A.** > 40 µM

**Q.** And the MIC (Staphylococcus aureus [4])?
**A.** > 50 µg/mL

**Q.** Which results are given for `COc1cc2c(cc(OC)c3cc(C)c(O)cc32)c(C)c1O` [TRIGONOCHINENE E]?
**A.** IC50 (MCF7): 18.4 µM; diameter of the inhibition zone (DIZ) (Staphylococcus aureus [1]): >10 mm; IC50 (HL-60): 3.75 µM; IC50 (SW480): 20.5 µM; IC50 (A549): 21 µM; IC50 (SMMC-7721): 29 µM; MIC (Staphylococcus aureus [4]): > 50 µg/mL

**Q.** Which results are given for `CN[C@H](CC(C)C)C(=O)N[C@H]1C(=O)N[C@@H](CC(N)=O)C(=O)N[C@H]2C(=O)N[C@H]3C(=O)N[C@H](C(=O)N[C@H](C(=O)O)c4cc(O)cc(O)c4-c4cc3ccc4O)[C@H](O)c3ccc(c(Cl)c3)Oc3cc2cc(c3O[C@@H]2O[C@H](CO)[C@@H](O)[C@H](O)[C@H]2O[C@H]2C[C@](C)(N)[C@H](O)[C@H](C)O2)Oc2ccc(cc2Cl)[C@H]1O.Cl` [VANCOMYCIN HYDROCHLORIDE]?
**A.** MIC (Staphylococcus aureus [2]): 0.78 µg/mL; MIC (Staphylococcus aureus [3]): 0.78 µg/mL; MIC (Staphylococcus aureus [4]): 1.56 µg/mL
